Test results taken from ChEMBL document CHEMBL1134580, “Novel hypotensive agents from Verbesina caracasana. 8. Synthesis and pharmacology of (3,4-dimethoxycinnamoyl)-N(1)-agmatine and synthetic analogues” (2001).

Legend:
[1] = tested on: Rattus norvegicus; assay: Changes in diastolic Blood pressure following iv administration at (4.12 umol/kg) anesthetized rats; type: functional
Outline: (§1)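 Adult male Wistar rats (280 ± 5 g) anesthetized with 10% (w/v) ethylurethane in saline, 1 mL/100 g ip. Trachea cannulated for spontaneous breathing, body temperature held at 37 °C, 60 min stabilization. Single iv injection into the femoral vein of a saline-dissolved drug, dose expressed as free base; n = 4 per drug. Aortic systolic/diastolic BP recorded via a femoral artery catheter and pressure transducer; peak change taken.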

[2] = tested on: Rattus norvegicus; assay: Changes in systolic Blood pressure following iv administration at (4.12 umol/kg) anesthetized rats; type: functional; outline: as §1
[3] = tested on: Rattus norvegicus; assay: Changes in diastolic blood pressure following iv administration at 4.12 umol/kg in anesthetized rats; type: functional, Artery; outline: as §1
[4] = tested on: Rattus norvegicus; assay: Changes in systolic blood pressure following iv administration at 4.12 umol/kg in anesthetized rats; type: functional, Artery; outline: as §1
[5] = tested on: Rattus norvegicus; assay: Changes in diastolic blood pressure following iv administration at (4.12 umol/kg) anesthetized rats; type: functional; outline: as §1
[6] = tested on: Rattus norvegicus; assay: Changes in systolic blood pressure following iv administration at (4.12 umol/kg) anesthetized rats; type: functional; outline: as §1
[7] = tested on: Rattus norvegicus; assay: Changes in systolic Blood pressure following iv administration at (25 umol/kg) anesthetized rats; type: functional; outline: as §1
[8] = tested on: Rattus norvegicus; assay: Changes in diastolic Blood pressure following iv administration at (25 umol/kg) anesthetized rats; type: functional; outline: as §1
[9] = tested on: Rattus norvegicus; assay: Changes in diastolic blood pressure following iv administration at (12 umol/kg)anesthetized rats; type: functional; outline: as §1
[10] = tested on: Rattus norvegicus; assay: Changes in systolic blood pressure following iv administration at (12 umol/kg)anesthetized rats; type: functional; outline: as §1
[11] = tested on: Rattus norvegicus; assay: Changes in systolic Blood pressure following iv administration at (5 umol/kg) anesthetized rats; type: functional; outline: as §1
[12] = tested on: Rattus norvegicus; assay: Changes in diastolic Blood pressure following iv administration at (5 umol/kg) anesthetized rats; type: functional; outline: as §1
[13] = tested on: Rattus norvegicus; assay: Changes in systolic Blood pressure following iv administration at (8 umol/kg) anesthetized rats; type: functional; outline: as §1
[14] = tested on: Rattus norvegicus; assay: Changes in diastolic Blood pressure following iv administration at (8 umol/kg) anesthetized rats; type: functional; outline: as §1

With COc1ccc(/C=C/C(=O)NCCN=C(N)N)cc1OC.CS(=O)(=O)O the Blood pressure [1] was -33 mmHg and the Blood pressure [2] was -29 mmHg.
Compound COc1ccc(/C=C/C(=O)NCCCCN=C(N)N)cc1OC.CS(=O)(=O)O has a Blood pressure [3] of -30 mmHg and a Blood pressure [4] of -21 mmHg.
In the case of COc1ccc(C(=O)NCCCC/N=C(\N)NCC=C(C)C)cc1.CS(=O)(=O)O, the Blood pressure [1] is reported as -31 mmHg and the Blood pressure [2] is reported as -28 mmHg.
Work on COc1ccc(/C=C/C(=O)NCCCN=C(N)N)cc1OC.CS(=O)(=O)O yielded a Blood pressure [1] of -28 mmHg and a Blood pressure [2] of -24 mmHg.
COc1ccc(C=CC(=O)NCCCCN=C(N)N)cc1OC was tested, and the Blood pressure [1] was -10 mmHg and the Blood pressure [2] was -12 mmHg.
Work on COc1ccc(/C=C/C(=O)NCCCCCCN=C(N)N)cc1OC.CS(=O)(=O)O yielded a Blood pressure [5] of -36 mmHg and a Blood pressure [6] of -14 mmHg.
COc1ccc(/C=C/C(=O)NCCCCCN=C(N)N)cc1OC.CS(=O)(=O)O was tested, and the Blood pressure [1] was -27 mmHg and the Blood pressure [2] was -17 mmHg.
For N=C(N)NCCN1CCCCCCC1 [GUANETHIDINE], the Blood pressure [7] was -32 mmHg and the Blood pressure [8] was -23 mmHg.
C[N+](C)(C)CCCCCC[N+](C)(C)C.[Cl-].[Cl-] [HEXAMETHONIUM CHLORIDE] gave a Blood pressure [9] of -30 mmHg and a Blood pressure [10] of -46 mmHg.
Work on COc1ccc(Cc2nccc3cc(OC)c(OC)cc23)cc1OC [PAPAVERINE] yielded a Blood pressure [11] of -21 mmHg and a Blood pressure [12] of -16 mmHg.
For COC(=O)[C@H]1[C@H]2C[C@@H]3c4[nH]c5cc(OC)ccc5c4CCN3C[C@H]2C[C@@H](OC(=O)c2cc(OC)c(OC)c(OC)c2)[C@@H]1OC [RESERPINE], the Blood pressure [13] was -34 mmHg and the Blood pressure [14] was -27 mmHg.
